Laboratory results as given in ChEMBL document CHEMBL1128216, “Rational design and synthesis of small molecule, non-oligosaccharide selectin inhibitors: (alpha-D-mannopyranosyloxy)biphenyl-substituted carboxylic acids” (J Med Chem, 1995).
Values belong to the molecule of their own block, whether it stands above or below them.

Key:
E-selectin = biological target: T1, E-selectin (Homo sapiens, UniProt P16581); test: In vitro inhibition of HL60 (human leukemia) cell binding to human recombinant e-selectin.; type: cell-based, HL-60
T1 sequence (P16581 whole entry): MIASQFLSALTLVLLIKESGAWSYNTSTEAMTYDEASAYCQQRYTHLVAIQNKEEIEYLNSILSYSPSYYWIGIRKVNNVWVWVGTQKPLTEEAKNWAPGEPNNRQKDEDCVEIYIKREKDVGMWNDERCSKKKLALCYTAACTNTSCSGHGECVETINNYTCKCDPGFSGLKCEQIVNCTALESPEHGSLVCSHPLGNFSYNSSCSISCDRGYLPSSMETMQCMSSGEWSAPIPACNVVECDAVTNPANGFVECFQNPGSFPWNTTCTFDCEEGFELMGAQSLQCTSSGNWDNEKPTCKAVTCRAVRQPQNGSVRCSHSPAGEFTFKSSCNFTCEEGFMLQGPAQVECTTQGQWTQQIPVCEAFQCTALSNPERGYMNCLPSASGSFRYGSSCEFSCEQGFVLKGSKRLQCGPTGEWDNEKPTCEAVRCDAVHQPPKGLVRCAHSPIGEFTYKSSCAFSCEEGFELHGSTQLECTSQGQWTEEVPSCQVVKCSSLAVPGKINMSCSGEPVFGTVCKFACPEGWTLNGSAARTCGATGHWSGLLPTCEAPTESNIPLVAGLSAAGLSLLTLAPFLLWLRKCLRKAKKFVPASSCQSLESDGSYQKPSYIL
Method in brief: (§1)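 Human E-selectin (lectin, EGF and two complement repeats) fused to mouse IgG was captured on anti-mouse IgG magnetic beads overnight at 4 °C. Wells were pre-blocked with 3% BSA/PBS. Compound in PBS was mixed with calcein-labelled HL60 cells (10⁷/mL, RPMI 1640 + 10% FCS) and beads (4 × 10⁶/mL) for 10 min at room temperature. Unbound cells were removed magnetically with two PBS washes, and bound cells were lysed in 1% NP40.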

[1] = biological target: T2, P-selectin (Homo sapiens) (UniProt P16109); test: In vitro inhibitory activity against sialyl Lewis X expressing HL60 cell binding Selectin P at 20 mM concentration; type: cell-based; settings: HL-60
T2 sequence (whole entry): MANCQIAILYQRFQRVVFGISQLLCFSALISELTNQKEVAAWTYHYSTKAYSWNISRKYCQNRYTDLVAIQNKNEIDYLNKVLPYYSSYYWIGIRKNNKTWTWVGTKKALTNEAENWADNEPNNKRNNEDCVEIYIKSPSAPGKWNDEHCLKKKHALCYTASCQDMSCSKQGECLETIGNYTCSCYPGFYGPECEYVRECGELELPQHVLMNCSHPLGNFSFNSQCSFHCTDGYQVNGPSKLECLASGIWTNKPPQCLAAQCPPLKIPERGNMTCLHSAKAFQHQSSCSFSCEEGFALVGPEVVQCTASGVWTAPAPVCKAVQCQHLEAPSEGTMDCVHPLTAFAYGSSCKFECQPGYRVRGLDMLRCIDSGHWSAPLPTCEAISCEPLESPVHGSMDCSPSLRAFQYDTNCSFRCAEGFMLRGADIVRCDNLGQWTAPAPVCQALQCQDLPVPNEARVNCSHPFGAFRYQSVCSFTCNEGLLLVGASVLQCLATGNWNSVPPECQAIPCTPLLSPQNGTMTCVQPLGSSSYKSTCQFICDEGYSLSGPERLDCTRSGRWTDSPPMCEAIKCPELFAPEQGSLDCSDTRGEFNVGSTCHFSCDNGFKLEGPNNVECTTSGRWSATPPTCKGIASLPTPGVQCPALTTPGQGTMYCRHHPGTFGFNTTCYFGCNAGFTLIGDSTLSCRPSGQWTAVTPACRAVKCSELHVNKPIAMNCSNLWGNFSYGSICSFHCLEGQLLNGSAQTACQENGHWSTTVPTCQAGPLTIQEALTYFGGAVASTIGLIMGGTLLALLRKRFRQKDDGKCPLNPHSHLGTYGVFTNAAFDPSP

[2] = biological target: T3, L-selectin (Mus musculus) (UniProt P18337); test: In vitro inhibitory activity against sialyl Lewis X expressing HL60 cell binding to Selectin L at 6 mM concentration; type: cell-based; settings: HL-60
T3 sequence (whole entry): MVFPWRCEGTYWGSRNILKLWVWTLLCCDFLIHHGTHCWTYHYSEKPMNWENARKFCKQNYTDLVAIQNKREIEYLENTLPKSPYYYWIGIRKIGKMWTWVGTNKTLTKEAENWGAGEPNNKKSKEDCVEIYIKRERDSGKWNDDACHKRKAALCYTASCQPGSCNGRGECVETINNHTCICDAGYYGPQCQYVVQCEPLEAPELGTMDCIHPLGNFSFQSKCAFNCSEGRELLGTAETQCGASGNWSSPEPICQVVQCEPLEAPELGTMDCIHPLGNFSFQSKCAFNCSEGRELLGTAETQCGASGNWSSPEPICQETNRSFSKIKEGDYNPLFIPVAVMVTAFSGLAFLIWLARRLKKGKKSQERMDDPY

[3] = biological target: T4, E-selectin (Homo sapiens) (UniProt P16581); test: In vitro inhibitory activity against sialyl Lewis X expressing HL60 cell binding to recombinant human E-selectin at 128 mM concentration; type: cell-based; settings: HL-60; 18 mM; in the assay text read “18 mM” for “128 mM”; method in brief: as §1
T4 sequence (whole entry): T1 sequence (P16581 whole entry)

[4] = biological target: T2, P-selectin (Homo sapiens); test: In vitro inhibitory activity against sialyl Lewis X expressing HL60 cell binding Selectin P at 23 mM concentration; type: cell-based; settings: HL-60
[5] = biological target: T3, L-selectin (Mus musculus); test: In vitro inhibitory activity against sialyl Lewis X expressing HL60 cell binding Selectin L at 6 mM concentration; type: cell-based; settings: HL-60
P-selectin = biological target: T5, P-selectin (Homo sapiens, UniProt P16109); test: In vitro inhibitory activity against sialyl Lewis X expressing HL60 cell binding Selectin P; type: cell-based, HL-60
T5 sequence (P16109 whole entry): T2 sequence (whole entry)

[6] = biological target: T4, E-selectin (Homo sapiens); test: In vitro inhibitory activity against sialyl Lewis X expressing HL60 cell binding to recombinant human E-selectin at 20 mM concentration; type: cell-based; settings: HL-60; method in brief: as §1
[7] = biological target: T3, L-selectin (Mus musculus); test: In vitro inhibitory activity against sialyl Lewis X expressing HL60 cell binding to Selectin L at 3 mM concentration; settings: HL-60
[8] = biological target: T3, L-selectin (Mus musculus); test: In vitro inhibitory activity against sialyl Lewis X expressing HL60 cell binding to Selectin L at 8 mM concentration; type: cell-based; settings: HL-60
L-selectin = biological target: T6, L-selectin (Mus musculus, UniProt P18337); test: In vitro inhibitory activity against sialyl Lewis X expressing HL60 cell binding Selectin L; type: cell-based, HL-60
T6 sequence (P18337 whole entry): T3 sequence (whole entry)

[9] = biological target: T4, E-selectin (Homo sapiens); test: In vitro inhibitory activity against sialyl Lewis X expressing HL60 cell binding to recombinant human E-selectin at 40 mM concentration; type: cell-based; settings: HL-60; method in brief: as §1
[10] = biological target: T3, L-selectin (Mus musculus); test: In vitro inhibitory activity against sialyl Lewis X expressing HL60 cell binding Selectin L at 1 mM concentration; type: cell-based; settings: HL-60
[11] = biological target: T3, L-selectin (Mus musculus); test: In vitro inhibitory activity against sialyl Lewis X expressing HL60 cell binding to Selectin L at 5 mM concentration; type: cell-based; settings: HL-60
[12] = biological target: T4, E-selectin (Homo sapiens); test: In vitro inhibitory activity against sialyl Lewis X expressing HL60 cell binding to recombinant human E-selectin at 1 mM concentration; type: cell-based; settings: HL-60; method in brief: as §1

- inhibition [3]: 0%
- inhibition [4]: 25%
- inhibition [5]: 0%
Compound: O=C(O)CNC(=O)c1cccc(-c2ccccc2O[C@H]2O[C@H](CO)[C@@H](O)[C@@H](O)[C@@H]2O)c1

- IC50 (E-selectin): 20 mM
Compound: CC(C(=O)O)c1cccc(-c2ccccc2O[C@H]2O[C@H](CO)[C@@H](O)[C@@H](O)[C@@H]2O)c1 (stereo in doubt; 9s)

- IC50 (E-selectin): 20 mM
Compound: O=S(=O)(O)CCc1cccc(-c2ccccc2O[C@H]2O[C@H](CO)[C@@H](O)[C@@H](O)[C@@H]2O)c1

- IC50 (E-selectin): 20.2 mM
- IC50 (P-selectin): 12 mM
Compound: Cc1ccc(OCC(=O)O)cc1-c1ccccc1O[C@H]1O[C@H](CO)[C@@H](O)[C@@H](O)[C@@H]1O

- inhibition [6]: 0%
- inhibition [1]: 0%
- inhibition [8]: 0%
Compound: Cc1c(OCC(=O)O)cccc1-c1ccccc1O[C@H]1O[C@H](CO)[C@@H](O)[C@@H](O)[C@@H]1O

- IC50 (E-selectin): 3 mM
- IC50 (L-selectin): 2 mM
- IC50 (P-selectin): 2 mM
Compound: CC(=O)N[C@H]1[C@H]([C@H](O)[C@H](O)CO)O[C@@](O[C@H]2[C@@H](O)[C@@H](CO)O[C@@H](O[C@@H]([C@H](O[C@@H]3O[C@@H](C)[C@@H](O)[C@@H](O)[C@@H]3O)[C@H](C=O)NC(C)=O)[C@H](O)CO)[C@@H]2O)(C(=O)O)C[C@@H]1O [SIALYL LEWIS X]

- IC50 (E-selectin): 3.8 mM
- inhibition [1]: 0%
- inhibition [11]: 0%
Compound: O=C(N[C@@H](Cc1ccccc1)C(=O)O)c1ccc(-c2ccccc2O[C@H]2O[C@H](CO)[C@@H](O)[C@@H](O)[C@@H]2O)cc1

- inhibition [12]: 14%
- inhibition [1]: 5%
- inhibition [5]: 0%
Compound: O=C(N[C@H](Cc1ccccc1)C(=O)O)c1cccc(-c2ccccc2O[C@H]2O[C@H](CO)[C@@H](O)[C@@H](O)[C@@H]2O)c1

The remaining lines, values behind:

Compound: O=C(O)Cc1ccc(-c2ccccc2O[C@H]2O[C@H](CO)[C@@H](O)[C@@H](O)[C@@H]2O)cc1
- IC50 (E-selectin): 2.6 mM
- inhibition [1]: 0%
- inhibition [2]: 0%

Compound: O=C(O)CCC(=O)c1ccc(-c2ccccc2O[C@H]2O[C@H](CO)[C@@H](O)[C@@H](O)[C@@H]2O)cc1
- inhibition [6]: 40%
- inhibition [1]: 0%
- inhibition [7]: 0%

Compound: OC[C@H]1O[C@H](Oc2ccccc2-c2cccc(Cc3nnn[nH]3)c2)[C@@H](O)[C@H](O)[C@@H]1O
- inhibition [9]: 17%

Compound: O=C(O)CCNC(=O)c1ccc(-c2ccccc2O[C@H]2O[C@H](CO)[C@@H](O)[C@@H](O)[C@@H]2O)cc1
- IC50 (E-selectin): 36 mM
- inhibition [10]: 0%

Compound: O=C(O)COc1cccc(-c2ccccc2O[C@H]2O[C@H](CO)[C@@H](O)[C@@H](O)[C@@H]2O)c1
- IC50 (E-selectin): 4.9 mM
- IC50 (L-selectin): 17 mM
- IC50 (P-selectin): 4.9 mM

Compound: N#CCc1cccc(-c2ccccc2O[C@H]2O[C@H](CO)[C@@H](O)[C@@H](O)[C@@H]2O)c1
- IC50 (E-selectin): 7 mM
- inhibition [4]: 40%
- IC50 (L-selectin): 1.5 mM

Compound: O=C(O)Cc1cccc(-c2ccccc2O[C@H]2O[C@H](CO)[C@@H](O)[C@@H](O)[C@@H]2O)c1
- IC50 (E-selectin): 2 mM
- IC50 (L-selectin): 1 mM
- IC50 (P-selectin): 2.6 mM
